Read-outs that look alike come from different tables or passages of the source. Bounds are passed on as bounds.

Assay [1] concerns the target T1, HDAC8 (Homo sapiens, UniProt Q9BY41).
T1 sequence (Q9BY41 1-377): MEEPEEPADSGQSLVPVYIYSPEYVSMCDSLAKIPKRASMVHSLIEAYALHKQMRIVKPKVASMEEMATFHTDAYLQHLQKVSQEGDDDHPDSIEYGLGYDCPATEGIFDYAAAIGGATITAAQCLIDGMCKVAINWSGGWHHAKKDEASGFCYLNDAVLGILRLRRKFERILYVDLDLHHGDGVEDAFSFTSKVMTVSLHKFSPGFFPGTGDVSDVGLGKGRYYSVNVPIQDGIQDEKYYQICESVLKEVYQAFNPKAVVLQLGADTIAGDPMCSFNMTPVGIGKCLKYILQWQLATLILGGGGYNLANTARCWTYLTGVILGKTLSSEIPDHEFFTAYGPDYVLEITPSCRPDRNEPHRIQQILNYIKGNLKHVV
The assay is described as follows: HDAC enzyme activity assay. It is filed as biochemical. Conditions: for remaining activity at 50 µM: read-out: Residual HDAC8 activity at 50 μM. In short, it runs like this: (§1)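 HDAC4 and HDAC8 were in-house recombinant enzymes. Each was preincubated with inhibitor, either a single 50 μM screen or serial dilutions, for 60 min at 30 °C in Tris-HCl pH 8.0/KCl/Pluronic buffer. Substrate was 20 μM Boc-Lys(trifluoroacetyl)-AMC for 60 min at 30 °C, stopped with 1.7 μM SATFMK, and developed with trypsin. AMC fluorescence was read at 350/450 nm and reported as residual activity or as IC50 from a four-parameter logistic fit.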

For assay [2], the target named is HDAC4 (Homo sapiens, UniProt P56524). The assay is described as follows: HDAC enzyme activity assay. The class given is biochemical. The note with it: for remaining activity at 50 µM: read-out: Residual HDAC4 activity at 50 μM. In short, it runs like this:
as §1

Sequence of HDAC4 (P56524 648-1057 limits assumed): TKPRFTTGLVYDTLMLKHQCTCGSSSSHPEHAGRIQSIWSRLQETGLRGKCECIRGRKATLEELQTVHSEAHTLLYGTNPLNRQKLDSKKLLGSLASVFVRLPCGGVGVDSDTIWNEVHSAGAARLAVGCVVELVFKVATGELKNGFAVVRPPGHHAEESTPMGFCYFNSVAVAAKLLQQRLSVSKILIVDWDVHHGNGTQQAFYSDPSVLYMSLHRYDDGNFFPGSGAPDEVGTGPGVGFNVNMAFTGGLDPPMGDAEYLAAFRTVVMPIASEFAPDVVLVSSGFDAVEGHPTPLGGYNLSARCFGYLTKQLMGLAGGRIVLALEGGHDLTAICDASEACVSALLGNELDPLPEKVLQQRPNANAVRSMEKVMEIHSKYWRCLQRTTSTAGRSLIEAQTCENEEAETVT

As for `O=C(CN1C(=O)SC(=Cc2ccccn2)C1=O)Nc1ccc(F)cc1` [Compound P11, 2-(2,4-dioxo-5-(pyridin-2-ylmethylene)thiazolidin-3-yl)-N-(4-fluorophenyl)acetamide], in assay [1], the IC50 was above 50 µM. In assay [2], the IC50 is above 50 µM and the remaining activity at 50 µM was determined as 100%.

Take `O=C(CN1C(=O)SC(=Cc2ccccn2)C1=O)Nc1ccccc1F` [Compound P2, 2-(2,4-dioxo-5-(pyridin-2-ylmethylene)thiazolidin-3-yl)-N-(2-fluorophenyl)acetamide]: the IC50 in assay [1] and in assay [2] was above 50 µM in each case. For the same molecule, the remaining activity at 50 µM in assay [1] was 92%; in assay [2], 100%.

As for `Cc1ccc(NC(=O)CN2C(=O)SC(=Cc3ccccn3)C2=O)cc1Cl` [Compound P17, N-(3-chloro-4-methylphenyl)-2-(2,4-dioxo-5-(pyridin-2-ylmethylene)thiazolidin-3-yl)acetamide], in assay [1], the IC50 is above 50 µM and the remaining activity at 50 µM came out at 88%. For the same molecule, in assay [2], the IC50 was above 50 µM and the remaining activity at 50 µM was determined as 100%.

Take `O=C(CN1C(=O)SC(=Cc2ccccn2)C1=O)Nc1c(F)cc(Br)cc1F` [Compound P15, N-(4-bromo-2,6-difluorophenyl)-2-(2,4-dioxo-5-(pyridin-2-ylmethylene)thiazolidin-3-yl)acetamide]: the IC50 in assay [1] and in assay [2] was above 50 µM throughout. Further, the remaining activity at 50 µM in assay [1] stood at 94%; in assay [2], 100%.

As to `O=C(CN1C(=O)SC(=Cc2ccccn2)C1=O)Nc1ccccc1` [Compound P1, 2-(2,4-dioxo-5-(pyridin-2-ylmethylene)thiazolidin-3-yl)-N-phenylacetamide], the IC50 in assay [1] and in assay [2] was above 50 µM each time. Also, the remaining activity at 50 µM in assay [1] turned out to be 89%; in assay [2], 100%.

Turning to `O=C(CN1C(=O)SC(=Cc2ccccn2)C1=O)Nc1ccc(Cl)cc1C(F)(F)F` [Compound P7, N-(4-chloro-2-(trifluoromethyl)phenyl)-2-(2,4-dioxo-5-(pyridin-2-ylmethylene)thiazolidin-3-yl)acetamide], the half-inhibitory concentration (IC50) in assay [1] and in assay [2] was above 50 µM each time. Moreover, the remaining activity at 50 µM in assay [1] stood at 61%; in assay [2], 100%.

For `COc1cccc(NC(=O)CN2C(=O)SC(=Cc3ccccn3)C2=O)c1` [Compound P24, 2-(2,4-dioxo-5-(pyridin-2-ylmethylene)thiazolidin-3-yl)-N-(3-methoxyphenyl)acetamide], in assay [1], the IC50 is above 50 µM and the remaining activity at 50 µM stood at 68%. Moreover, in assay [2], the IC50 is above 50 µM and the remaining activity at 50 µM amounted to 100%.

`O=C(CN1C(=O)SC(=Cc2ccccn2)C1=O)Nc1ccc(Br)cc1` [Compound P22, N-(4-bromophenyl)-2-(2,4-dioxo-5-(pyridin-2-ylmethylene)thiazolidin-3-yl)acetamide]: in assay [1], the IC50 was above 50 µM and the remaining activity at 50 µM stood at 64%. In assay [2], the IC50 is above 50 µM and the remaining activity at 50 µM amounted to 100%.

Take `Cc1cnc(NC(=O)CN2C(=O)SC(=Cc3ccccn3)C2=O)s1` [Compound P21, 2-(2,4-dioxo-5-(pyridin-2-ylmethylene)thiazolidin-3-yl)-N-(5-methylthiazol-2-yl)acetamide]: in assay [1], the IC50 was above 50 µM and the remaining activity at 50 µM worked out at 54%. For the same molecule, in assay [2], the IC50 was above 50 µM and the remaining activity at 50 µM came out at 100%.

In the case of `O=C(CN1C(=O)SC(=Cc2ccccn2)C1=O)Nc1nccs1` [Compound P20, 2-(2,4-dioxo-5-(pyridin-2-ylmethylene)thiazolidin-3-yl)-N-(thiazol-2-yl)acetamide], in assay [1], the IC50 was above 50 µM and the remaining activity at 50 µM was 92%. Besides, in assay [2], the IC50 was above 50 µM and the remaining activity at 50 µM turned out to be 100%.

For `O=C(CN1C(=O)SC(=Cc2ccccn2)C1=O)Nc1ccc(Br)cc1F` [Compound P4, N-(4-bromo-2-fluorophenyl)-2-(2,4-dioxo-5-(pyridin-2-ylmethylene)thiazolidin-3-yl)acetamide], the IC50 in assay [1] and in assay [2] was above 50 µM in each case. Moreover, the remaining activity at 50 µM in assay [1] worked out at 85%; in assay [2] it was 100%.

On to `O=C(CN1C(=O)SC(=Cc2ccccn2)C1=O)Nc1cccc(F)c1` [Compound P3, 2-(2,4-dioxo-5-(pyridin-2-ylmethylene)thiazolidin-3-yl)-N-(3-fluorophenyl)acetamide], for which, in assay [1], the IC50 was above 50 µM and the remaining activity at 50 µM was 53%. In addition, in assay [2], the IC50 is above 50 µM and the remaining activity at 50 µM amounted to 100%.

Consider “2-(2,4-dioxo-5-(pyridin-2-ylmethylene)thiazolidin-3-yl)-N-(4-methylisoxazol-3-yl)acetamide [Compound P18]”, for which, in assay [1] (50 μM), the “Residual HDAC8 activity at 50 μM” value amounted to 99%. Further, the IC50 in assay [1] (read-out: HDAC8 IC50, triplicates, N=3) is above 50 µM; in assay [2] (read-out: HDAC4 IC50, triplicates, N=3), above 50 µM. Further, in assay [2] (50 μM), the “Residual HDAC4 activity at 50 μM” value is 100%.

For `COc1ccc(NC(=O)CN2C(=O)SC(=Cc3ccccn3)C2=O)cc1` [Compound P14, 2-(2,4-dioxo-5-(pyridin-2-ylmethylene)thiazolidin-3-yl)-N-(4-methoxyphenyl)acetamide], in assay [1], the IC50 is above 50 µM and the remaining activity at 50 µM worked out at 67%. Besides, in assay [2], the IC50 is above 50 µM and the remaining activity at 50 µM is 100%.

Take `O=C(CN1C(=O)SC(=Cc2ccccn2)C1=O)Nc1ccccn1` [Compound P23, 2-(2,4-dioxo-5-(pyridin-2-ylmethylene)thiazolidin-3-yl)-N-(pyridin-2-yl)acetamide]: the IC50 in assay [1] and in assay [2] was above 50 µM in each case. Moreover, the remaining activity at 50 µM in assay [1] came out at 54%; in assay [2] it was 85%.

With `O=C(CN1C(=O)SC(=Cc2ccccn2)C1=O)Nc1cccc(C(F)(F)F)c1` [Compound P6, 2-(2,4-dioxo-5-(pyridin-2-ylmethylene)thiazolidin-3-yl)-N-(3-(trifluoromethyl)phenyl)acetamide], in assay [1], the IC50 is above 50 µM and the remaining activity at 50 µM is 82%. Further, in assay [2], the IC50 was above 50 µM and the remaining activity at 50 µM came out at 100%.

As to `O=C(CN1C(=O)SC(=Cc2ccccn2)C1=O)Nc1ccc([N+](=O)[O-])cc1` [Compound P16, 2-(2,4-dioxo-5-(pyridin-2-ylmethylene)thiazolidin-3-yl)-N-(4-nitrophenyl)acetamide], in assay [1], the IC50 is above 50 µM. Also, in assay [2], the IC50 was above 50 µM and the remaining activity at 50 µM was determined as 100%.

On to `O=C(CN1C(=O)SC(=Cc2ccccn2)C1=O)Nc1ccccc1Oc1ccccc1` [Compound P13, 2-(2,4-dioxo-5-(pyridin-2-ylmethylene)thiazolidin-3-yl)-N-(2-phenoxyphenyl)acetamide], for which, in assay [1], the IC50 is above 50 µM and the remaining activity at 50 µM came to 91%. For the same molecule, in assay [2], the IC50 is above 50 µM and the remaining activity at 50 µM is 100%.

The values are drawn from paper PMC7302971 (Bioorganic chemistry, 2020).
